{"data": "Measurements from different studies", "cell line": "A549", "effect on": "cell growth or viability", "note": "Lines come from different studies, so protocols differ."}
{"SMILES": "Cn1c(=O)c2c(ncn2Cc2nnc(SCC(=O)Nc3ccccc3)n2-c2ccccc2)n(C)c1=O", "technique": "MTT", "IC50": "143 µM"}
{"SMILES": "CN1C(=O)/C(=N\\NC(=O)c2cc3ccccc3[nH]2)c2cc(F)ccc21", "IC50": "2.82 µM"}
{"SMILES": "CCN(CC)C/C=N/NC(=O)Nc1cc2c(Nc3ccc(F)c(Cl)c3)ncnc2cc1OC", "technique": "MTT", "time": "72 h", "IC50": "6.19 µM"}
{"SMILES": "COC(=O)/C=C/C=C/c1ccc2c(c1)OCO2", "technique": "SRB", "IC50": "162 µM"}
{"SMILES": "COc1cc([C@@H]2c3cc4c(cc3[C@@H](O[C@@H]3O[C@@H]5CO[C@@H](C)O[C@H]5[C@H](O)[C@H]3O)[C@H]3COC(=O)[C@H]23)OCO4)cc(OC)c1O", "technique": "MTT", "time": "72 h", "IC50": "0.54 µM"}
{"SMILES": "COc1ccccc1/C=C/CNCC(O)COc1ccc2c(c1)[nH]c1ccccc12 (centres unmarked)", "technique": "CCK-8", "time": "72 h", "IC50": "6.8 µM"}
{"SMILES": "CCn1c(-c2nnc(NC(=O)c3cc4c([nH]c5ccccc54)c(-c4cc(OC)c(OC)c(OC)c4)n3)s2)cc2ccccc21", "technique": "MTT", "time": "72 h", "IC50": "10.9 µM"}
{"SMILES": "Oc1ccc(-c2csc(Nc3ccc4c(O)ncnc4c3)n2)cc1", "technique": "MTT", "IC50": "31.2 µM"}
{"SMILES": "O=C1Nc2ccccc2/C1=N/NC(=O)c1cc2ccccc2[nH]1", "IC50": "13 µM"}
{"SMILES": "CC1=C(O)C(=O)C=C2C1=CC=C1[C@@]2(C)CC[C@@]2(C)[C@@H]3C[C@](C)(C(=O)OCCCCCCCCO)CC[C@]3(C)CC[C@]12C", "technique": "MTT", "time": "48 h", "IC50": "4.13 µM"}
{"SMILES": "CN(C)c1ccc2cc(C(=O)N[C@@H](CCCNC(=N)CCl)C(=O)NCc3ccccc3)ccc2c1", "time": "48 h", "IC50": "9.7 µM"}
{"SMILES": "O=C([O-])c1ccc(-n2nc(-c3ccccc3O)nc2-c2ccccc2[O-])cc1.O=C([O-])c1ccc(-n2nc(-c3ccccc3O)nc2-c2ccccc2[O-])cc1.[Ti+4]", "technique": "MTT", "time": "72 h", "IC50": "20 µM"}
{"SMILES": "COc1ccccc1/C=C/CNCC(O)COc1ccc2[nH]ccc2c1 (centres unmarked)", "technique": "CCK-8", "time": "72 h", "IC50": "25.4 µM"}
{"SMILES": "Cc1cc(C)n(-c2nc(NN=Cc3c[nH]c4ccccc34)nc(Nc3ccc(Br)cc3)n2)n1", "technique": "SRB", "time": "72 h", "IC50": "6.1 µM"}
{"SMILES": "O=C(N/N=C/c1cccn1CCN1CCOCC1)Nc1cc2c(Nc3ccc(F)c(Cl)c3)ncnc2cc1O[C@H]1CCOC1", "technique": "MTT", "time": "72 h", "IC50": "1.32 µM"}
{"SMILES": "O=C(NC(=S)Nc1ccccc1)c1ccc2ccccc2c1", "time": "48 h", "IC50": "6.86 µM"}
{"SMILES": "COc1cc2ncnc(Nc3ccc(F)c(Cl)c3)c2cc1NC(=O)N/N=C/CN1CCCC1", "technique": "MTT", "time": "72 h", "IC50": "5.67 µM"}
{"SMILES": "C=CC(=O)Nc1cc(Nc2nc(N3CCc4sccc4C3)c3cccnc3n2)c(OC)cc1N(C)C", "technique": "MTT", "IC50": "> 50 µM"}
{"SMILES": "O=[N+]([O-])c1ccc(-c2csc(Nc3ccc4c(O)ncnc4c3)n2)cc1", "technique": "MTT", "IC50": "17.9 µM"}
{"SMILES": "O=C(NC(=S)NCCNC(=S)NC(=O)c1ccc2ccccc2c1)c1ccc2ccccc2c1", "time": "48 h", "IC50": "2.73 µM"}
{"SMILES": "CN(C)CCCn1cccc1/C=N/NC(=O)Nc1cc2c(Nc3ccc(F)c(Cl)c3)ncnc2cc1O[C@H]1CCOC1", "technique": "MTT", "time": "72 h", "IC50": "6.17 µM"}
{"SMILES": "Cc1c(OCC(F)(F)F)ccnc1COc1ccc(NC(=O)Nc2ccc(F)cc2)cc1", "technique": "MTT", "time": "72 h", "IC50": "5.37 µM"}
{"SMILES": "O=c1[nH]cc(S(=O)(=O)Nc2cccc(-c3nnc(-c4cccc(Cl)c4)o3)c2)c(=O)[nH]1", "technique": "MTT", "time": "24 h", "IC50": "0.78 µM"}
{"SMILES": "CCC(=O)Nc1cc(Nc2nc(N3CCc4sccc4C3)c3cccnc3n2)c(OC)cc1N1CCN(CCO)CC1", "technique": "MTT", "IC50": "> 50 µM"}
{"SMILES": "COc1ccc(-c2nn(-c3ccc(S(C)(=O)=O)cc3)cc2/C=N/N=c2\\[nH]c(-c3ccc(Br)cc3)cs2)cc1", "technique": "MTT", "time": "48 h", "IC50": "14.3 µM"}
{"SMILES": "CCNC(=S)NC(=O)c1ccc2ccccc2c1", "time": "48 h", "IC50": "5.01 µM"}
{"SMILES": "O=C(NCCc1ccccc1)NNC(=O)c1ccc(Nc2nccc(-c3cccnc3)n2)cc1", "technique": "MTT", "IC50": "23.7 µM"}
{"SMILES": "C=CC(=O)Nc1cc(Nc2nc(Nc3cnn(C)c3)c3sccc3n2)c(OC)cc1N(C)CCN(C)C", "technique": "MTT", "IC50": "> 50 µM"}
{"SMILES": "Cc1ccc(C)n1-c1ccc(-c2nnc(S)s2)cc1", "technique": "MTT", "time": "72 h", "IC50": "223 µM"}
{"SMILES": "COc1ccnc(COc2ccc(NC(=O)Nc3ccc(F)cc3)cc2)c1OC", "technique": "MTT", "time": "72 h", "IC50": "23.3 µM"}
{"SMILES": "C=CC(=O)Nc1cc(Nc2nc(N3CCc4sccc4C3)c3cccnc3n2)c(OC)cc1N1CCOCC1", "technique": "MTT", "IC50": "> 50 µM"}
{"SMILES": "COc1ccccc1/C=C/CNCC(O)COc1ccncc1 (centres unmarked)", "technique": "CCK-8", "time": "72 h", "IC50": "> 100 µM"}
{"SMILES": "COc1cc2ncnc(Nc3ccc(F)c(Cl)c3)c2cc1NC(=O)N/N=C/c1cccn1CCCN1CCCC1", "technique": "MTT", "time": "72 h", "IC50": "2.45 µM"}
{"SMILES": "COc1ccccc1/C=C/CNCC(O)COc1cccc2ncccc12 (centres unmarked)", "technique": "CCK-8", "time": "72 h", "IC50": "28.1 µM"}
{"SMILES": "CCC(=O)Nc1cc(Nc2nc(N3CCc4sccc4C3)c3cccnc3n2)c(OC)cc1N(C)C", "technique": "MTT", "IC50": "> 50 µM"}
{"SMILES": "Cc1cccc(NC(=O)NNC(=O)c2ccc(Nc3nccc(-c4ccccn4)n3)cc2)c1", "technique": "MTT", "IC50": "> 40 µM"}
{"SMILES": "COc1ccc(/C=C2\\SC(=S)N(CC(=O)Nc3ccccc3)C2=O)cc1", "technique": "MTT", "IC50": "25.7 µM"}
{"SMILES": "Cc1c(OCC(F)(F)F)ccnc1COc1ccc(NC(=O)Nc2ccc(Cl)cc2)cc1", "technique": "MTT", "time": "72 h", "IC50": "2.39 µM"}
{"SMILES": "COc1nc(OCc2cccc(-c3ccccc3)c2C)ccc1CNCCNC(C)=O", "technique": "MTT", "IC50": "4.6 µM"}
{"SMILES": "COc1ccc(C(=O)O[C@@H]2CN3Cc4c(cc5c(c4OC)OCO5)[C@@]24C=C[C@H](OC)C[C@@H]34)cc1", "technique": "WST-1", "IC50": "> 10 µM"}
{"SMILES": "C=CC(=O)Nc1cccc(Nc2nc(Nc3ccc(OCCOC)cc3)ncc2F)c1", "IC50": "4.96 µM"}
